Values after ≈ are worked out from the molar mass of the structure shown.
How the values were obtained:
Assay type in all cases: functional
[1] = tested on: Streptococcus pyogenes; assay: Antibacterial activity against efflux mediated macrolide resistant Streptococcus pyogenes by agar microdilution method
Outline: (§1)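 Agar microdilution per NCCLS guidelines; MIC reported in μg/mL; differences treated as significant only when more than a factor of 2 (one dilution) apart.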

[2] = tested on: Haemophilus influenzae; assay: Antibacterial activity against Haemophilus influenzae by agar microdilution method
Outline: (§2)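 MIC by agar microdilution following NCCLS guidelines. Values in μg/mL. Only differences of more than one twofold dilution were treated as significant. Ery-S denotes erythromycin-susceptible strains.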

[3] = tested on: Moraxella catarrhalis; assay: Antibacterial activity against Moraxella catarrhalis by agar microdilution method; outline: as §2
[4] = tested on: Staphylococcus aureus; assay: Antibacterial activity against erythromycin-susceptible Staphylococcus aureus by agar microdilution method; outline: as §2
[5] = tested on: Staphylococcus aureus; assay: Antibacterial activity against inducibly macrolide-lincosamide-streptogramin B resistant Staphylococcus aureus by agar microdilution method; outline: as §1
[6] = tested on: Staphylococcus aureus; assay: Antibacterial activity against constitutive macrolide-lincosamide-streptogramin B resistant Staphylococcus aureus by agar microdilution method; outline: as §1
[7] = tested on: Staphylococcus aureus; assay: Antibacterial activity against efflux mediated macrolide resistant Staphylococcus aureus by agar microdilution method; outline: as §1
[8] = tested on: Streptococcus pneumoniae; assay: Antibacterial activity against erythromycin-susceptible Streptococcus pneumoniae by agar microdilution method; outline: as §2
[9] = tested on: Streptococcus pneumoniae; assay: Antibacterial activity against constitutive macrolide-lincosamide-streptogramin B resistant Streptococcus pneumoniae by agar microdilution method; outline: as §1
[10] = tested on: Streptococcus pneumoniae; assay: Antibacterial activity against efflux mediated macrolide resistant Streptococcus pneumoniae by agar microdilution method; outline: as §1
[11] = tested on: Streptococcus pyogenes; assay: Antibacterial activity against erythromycin-susceptible Streptococcus pyogenes by agar microdilution method; outline: as §2
[12] = tested on: Streptococcus pyogenes; assay: Antibacterial activity against inducibly macrolide-lincosamide-streptogramin B resistant Streptococcus pyogenes by agar microdilution method; outline: as §1
[13] = tested on: Streptococcus pyogenes; assay: Antibacterial activity against constitutive macrolide-lincosamide-streptogramin B resistant Streptococcus pyogenes by agar microdilution method; outline: as §1

SMILES | MIC [1] [µg/mL] | MIC [2] [µg/mL] | MIC [3] [µg/mL] | MIC [4] [µg/mL] | MIC [5] [µg/mL] | MIC [6] [µg/mL] | MIC [7] [µg/mL] | MIC [8] [µg/mL] | MIC [9] [µg/mL] | MIC [10] [µg/mL] | MIC [11] [µg/mL] | MIC [12] [µg/mL] | MIC [13] [µg/mL]
CC[C@@H]1OC(=O)[C@H](C)[C@@H](O[C@@H]2C[C@](C)(OC)[C@H](O)[C@@H](C)O2)[C@@H](C)[C@@H](O[C@@H]2O[C@H](C)C[C@H](N(C)C)[C@H]2O)[C@](C)(O)C[C@@H](C)CN(C)[C@H](C)[C@@H](O)[C@]1(C)O | 16 (≈ 21.4 µM) | 1 (≈ 1.34 µM) | 0.25 (≈ 0.334 µM) | 1 (≈ 1.34 µM) | > 64 | > 64 | 32 (≈ 42.7 µM) | ≤ 0.125 | > 64 | 8 (≈ 10.7 µM) | ≤ 0.125 | > 64 | > 64
CC[C@H]1OC(=O)[C@@H](C)[C@H](O[C@@H]2C[C@](C)(OC)[C@H](OC(=O)CNCCCNCCNc3cc4c(=O)c(C(=O)O)cn(C5CC5)c4cc3Cl)[C@@H](C)O2)[C@H](C)[C@H](O[C@H]2O[C@@H](C)C[C@@H](N(C)C)[C@@H]2O)[C@@](C)(O)C[C@H](C)CN(C)[C@@H](C)[C@H](O)[C@@]1(C)O | – | 0.5 (≈ 0.428 µM) | ≤ 0.125 | ≤ 0.125 | 0.25 (≈ 0.214 µM) | > 64 | 0.25 (≈ 0.214 µM) | ≤ 0.125 | – | – | ≤ 0.125 | – | –
CC[C@H]1OC(=O)[C@@H](C)[C@H](O[C@H]2C[C@@](C)(OC)[C@@H](OC(=O)CN)[C@H](C)O2)[C@@H](C)[C@H](O[C@H]2O[C@@H](C)C[C@@H](N(C)C)[C@@H]2O)[C@@](C)(O)C[C@H](C)CN(C)[C@@H](C)[C@@H]2OC(=O)O[C@@]12C | > 64 | > 64 | > 64 | 32 (≈ 38.5 µM) | > 64 | > 64 | > 64 | ≤ 0.125 | > 64 | 32 (≈ 38.5 µM) | ≤ 0.125 | 32 (≈ 38.5 µM) | > 64
CCC1OC(=O)[C@H](C)[C@@H](O[C@H]2C[C@@](C)(OC)[C@@H](OC(=O)CNCCSc3cnc4ccccc4n3)[C@H](C)O2)C(C)[C@@H](O[C@@H]2O[C@H](C)C[C@H](N(C)C)[C@H]2O)[C@](C)(O)C[C@@H](C)CN(C)[C@H](C)[C@@H](O)[C@]1(C)O (single isomer, unassigned) | 0.25 (≈ 0.251 µM) | 4 (≈ 4.02 µM) | 1 (≈ 1.01 µM) | 2 (≈ 2.01 µM) | 0.5 (≈ 0.503 µM) | > 64 | 2 (≈ 2.01 µM) | ≤ 0.125 | 16 (≈ 16.1 µM) | – | ≤ 0.125 | 4 (≈ 4.02 µM) | 16 (≈ 16.1 µM)
CCC1OC(=O)[C@H](C)[C@@H](O[C@H]2C[C@@](C)(OC)[C@@H](OC(=O)CNC(=O)CNC(=O)CSc3cnc4ccccc4n3)[C@H](C)O2)C(C)[C@@H](O[C@@H]2O[C@H](C)C[C@H](N(C)C)[C@H]2O)[C@](C)(O)C[C@@H](C)CN(C)[C@H](C)[C@@H](O)[C@]1(C)O (single isomer, unassigned) | 0.25 (≈ 0.235 µM) | 4 (≈ 3.75 µM) | 4 (≈ 3.75 µM) | 1 (≈ 0.939 µM) | 0.5 (≈ 0.469 µM) | > 64 | 2 (≈ 1.88 µM) | ≤ 0.125 | 16 (≈ 15 µM) | – | 0.25 (≈ 0.235 µM) | 4 (≈ 3.75 µM) | 16 (≈ 15 µM)
CCC1OC(=O)[C@H](C)[C@@H](O[C@H]2C[C@@](C)(OC)[C@@H](OC(=O)CNC(=O)CCNCCNc3cc4c(cc3F)c(=O)c(C(=O)O)cn4C3CC3)[C@H](C)O2)C(C)[C@@H](O[C@@H]2O[C@H](C)C[C@H](N(C)C)[C@H]2O)[C@](C)(O)C[C@@H](C)CN(C)[C@H](C)[C@@H](O)[C@]1(C)O (single isomer, unassigned) | 2 (≈ 1.72 µM) | 4 (≈ 3.43 µM) | 1 (≈ 0.858 µM) | 0.25 (≈ 0.215 µM) | 8 (≈ 6.86 µM) | > 64 | 2 (≈ 1.72 µM) | ≤ 0.125 | 4 (≈ 3.43 µM) | 1 (≈ 0.858 µM) | ≤ 0.125 | 1 (≈ 0.858 µM) | 4 (≈ 3.43 µM)
CCC1OC(=O)[C@H](C)[C@@H](O[C@H]2C[C@@](C)(OC)[C@@H](OC(=O)CNCCNC(=O)CSc3cnc4ccccc4n3)[C@H](C)O2)C(C)[C@@H](O[C@@H]2O[C@H](C)C[C@H](N(C)C)[C@H]2O)[C@](C)(O)C[C@@H](C)CN(C)[C@H](C)[C@@H](O)[C@]1(C)O (single isomer, unassigned) | – | 8 (≈ 7.61 µM) | 8 (≈ 7.61 µM) | 8 (≈ 7.61 µM) | 0.25 (≈ 0.238 µM) | > 64 | 1 (≈ 0.951 µM) | ≤ 0.125 | 8 (≈ 7.61 µM) | – | ≤ 0.125 | 1 (≈ 0.951 µM) | 8 (≈ 7.61 µM)
CCC1OC(=O)[C@H](C)[C@@H](O[C@H]2C[C@@](C)(OC)[C@@H](OC(=O)CNC(=O)CCNCCOCCNc3cc4c(=O)c(C(=O)O)cn(C5CC5)c4cc3Cl)[C@H](C)O2)C(C)[C@@H](O[C@@H]2O[C@H](C)C[C@H](N(C)C)[C@H]2O)[C@](C)(O)C[C@@H](C)CN(C)[C@H](C)[C@@H](O)[C@]1(C)O (single isomer, unassigned) | 1 (≈ 0.816 µM) | 2 (≈ 1.63 µM) | 0.5 (≈ 0.408 µM) | ≤ 0.125 | 2 (≈ 1.63 µM) | > 64 | 1 (≈ 0.816 µM) | ≤ 0.125 | 1 (≈ 0.816 µM) | 0.5 (≈ 0.408 µM) | ≤ 0.125 | 0.5 (≈ 0.408 µM) | 2 (≈ 1.63 µM)
CCC1OC(=O)[C@H](C)[C@@H](O[C@H]2C[C@@](C)(OC)[C@@H](OC(=O)CNC(=O)CCNCCOCCOCCNc3cc4c(cc3F)c(=O)c(C(=O)O)cn4C3CC3)[C@H](C)O2)C(C)[C@@H](O[C@@H]2O[C@H](C)C[C@H](N(C)C)[C@H]2O)[C@](C)(O)C[C@@H](C)CN(C)[C@H](C)[C@@H](O)[C@]1(C)O (single isomer, unassigned) | 16 (≈ 12.8 µM) | 8 (≈ 6.38 µM) | 2 (≈ 1.6 µM) | 0.5 (≈ 0.399 µM) | 32 (≈ 25.5 µM) | > 64 | 16 (≈ 12.8 µM) | ≤ 0.125 | 8 (≈ 6.38 µM) | 4 (≈ 3.19 µM) | ≤ 0.125 | 4 (≈ 3.19 µM) | 32 (≈ 25.5 µM)
CCC1OC(=O)[C@H](C)[C@@H](O[C@H]2C[C@@](C)(OC)[C@@H](OC(=O)CNCCCNCCNc3cc4c(cc3F)c(=O)c(C(=O)O)cn4C3CC3)[C@H](C)O2)C(C)[C@@H](O[C@@H]2O[C@H](C)C[C@H](N(C)C)[C@H]2O)[C@](C)(O)C[C@@H](C)CN(C)[C@H](C)[C@@H](O)[C@]1(C)O (single isomer, unassigned) | 0.5 (≈ 0.434 µM) | 1 (≈ 0.868 µM) | 0.25 (≈ 0.217 µM) | ≤ 0.125 | 1 (≈ 0.868 µM) | > 64 | 0.5 (≈ 0.434 µM) | ≤ 0.125 | 0.5 (≈ 0.434 µM) | – | ≤ 0.125 | 0.25 (≈ 0.217 µM) | 1 (≈ 0.868 µM)
CCC1OC(=O)[C@H](C)[C@@H](O[C@H]2C[C@@](C)(OC)[C@@H](OC(=O)CNC(=O)CSc3cnc4ccccc4n3)[C@H](C)O2)C(C)[C@@H](O[C@@H]2O[C@H](C)C[C@H](N(C)C)[C@H]2O)[C@](C)(O)C[C@@H](C)CN(C)[C@H](C)[C@@H](O)[C@]1(C)O (single isomer, unassigned) | 0.5 (≈ 0.496 µM) | 8 (≈ 7.93 µM) | 16 (≈ 15.9 µM) | 4 (≈ 3.97 µM) | 1 (≈ 0.992 µM) | > 64 | 8 (≈ 7.93 µM) | ≤ 0.125 | 16 (≈ 15.9 µM) | 0.25 (≈ 0.248 µM) | ≤ 0.125 | 8 (≈ 7.93 µM) | 32 (≈ 31.7 µM)
CCC1OC(=O)[C@H](C)[C@@H](O[C@H]2C[C@@](C)(OC)[C@@H](OC(=O)CNC(=O)CCNCCOCCNc3cc4c(cc3F)c(=O)c(C(=O)O)cn4C3CC3)[C@H](C)O2)C(C)[C@@H](O[C@@H]2O[C@H](C)C[C@H](N(C)C)[C@H]2O)[C@](C)(O)C[C@@H](C)CN(C)[C@H](C)[C@@H](O)[C@]1(C)O (single isomer, unassigned) | 8 (≈ 6.61 µM) | 4 (≈ 3.31 µM) | 1 (≈ 0.827 µM) | 0.25 (≈ 0.207 µM) | 4 (≈ 3.31 µM) | > 64 | 4 (≈ 3.31 µM) | ≤ 0.125 | 8 (≈ 6.61 µM) | 4 (≈ 3.31 µM) | ≤ 0.125 | 4 (≈ 3.31 µM) | 16 (≈ 13.2 µM)
CC[C@H]1OC(=O)[C@H](C)C(=O)[C@H](C)[C@@H](O[C@@H]2O[C@H](C)C[C@H](N(C)C)[C@H]2O)[C@](C)(OCC=Cc2cnc3ccccc3c2)C[C@@H](C)C(=O)[C@H](C)[C@H]2NC(=O)O[C@@]21C [CETHROMYCIN] | – | 1 (≈ 1.31 µM) | ≤ 0.125 | ≤ 0.125 | 0.25 (≈ 0.326 µM) | > 64 | 0.25 (≈ 0.326 µM) | ≤ 0.125 | – | – | ≤ 0.125 | – | 1 (≈ 1.31 µM)
O=C(O)c1cn(C2CC2)c2cc(N3CCNCC3)c(F)cc2c1=O [CIPROFLOXACIN] | ≤ 0.125 | ≤ 0.125 | ≤ 0.125 | ≤ 0.125 | – | – | – | ≤ 0.125 | 0.25 (≈ 0.754 µM) | 0.25 (≈ 0.754 µM) | 2 (≈ 6.04 µM) | 0.25 (≈ 0.754 µM) | 0.5 (≈ 1.51 µM)
CC[C@H]1OC(=O)[C@H](C)C(=O)[C@H](C)[C@@H](O[C@@H]2O[C@H](C)C[C@H](N(C)C)[C@H]2O)[C@](C)(OC)C[C@@H](C)C(=O)[C@H](C)[C@H]2N(CCCCn3cnc(-c4cccnc4)c3)C(=O)O[C@]12C [TELITHROMYCIN] | 0.25 (≈ 0.308 µM) | 1 (≈ 1.23 µM) | ≤ 0.125 | ≤ 0.125 | 0.5 (≈ 0.616 µM) | > 64 | 0.25 (≈ 0.308 µM) | ≤ 0.125 | – | 0.5 (≈ 0.616 µM) | ≤ 0.125 | – | 8 (≈ 9.85 µM)

— ChEMBL document CHEMBL3763128, “Synthesis and antibacterial evaluation of novel 4″-glycyl linked quinolyl-azithromycins with potent activity against macrolide-resistant pathogens” (2016)
